Experimental findings from ChEMBL document CHEMBL3259745, “Identification of trisubstituted-pyrazol carboxamide analogs as novel and potent antagonists of farnesoid X receptor” (Bioorg Med Chem, 2014) are described below.

Activity calls are given as the source filed them. The rule behind the calls is not given here.

Data set [1] is described as follows: Cytotoxicity against HEK293T cells expressing FXR and beta-lactamase genes assessed as inhibition of cell viability at 40 uM after 16 hrs by CellTiter-Glo luminescent assay relative to control. Format: cell-based, HEK-293T. The following applies: human, read-out: INH. The procedure, abridged:
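Viability run alongside the agonist assay in the same GeneBLAzer FXR HEK 293T cells: 20,000 cells/well in phenol red-free DMEM with 2% charcoal/dextran-treated FBS, 0.5% DMSO, 16 h at 37°C. Cooled 20 min, then CellTiter-Glo added for 20 min in dark; luminescence read.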

The target in data set [2] is T1, Bile acid receptor (Homo sapiens) (UniProt Q96RI1).
T1 sequence (whole entry): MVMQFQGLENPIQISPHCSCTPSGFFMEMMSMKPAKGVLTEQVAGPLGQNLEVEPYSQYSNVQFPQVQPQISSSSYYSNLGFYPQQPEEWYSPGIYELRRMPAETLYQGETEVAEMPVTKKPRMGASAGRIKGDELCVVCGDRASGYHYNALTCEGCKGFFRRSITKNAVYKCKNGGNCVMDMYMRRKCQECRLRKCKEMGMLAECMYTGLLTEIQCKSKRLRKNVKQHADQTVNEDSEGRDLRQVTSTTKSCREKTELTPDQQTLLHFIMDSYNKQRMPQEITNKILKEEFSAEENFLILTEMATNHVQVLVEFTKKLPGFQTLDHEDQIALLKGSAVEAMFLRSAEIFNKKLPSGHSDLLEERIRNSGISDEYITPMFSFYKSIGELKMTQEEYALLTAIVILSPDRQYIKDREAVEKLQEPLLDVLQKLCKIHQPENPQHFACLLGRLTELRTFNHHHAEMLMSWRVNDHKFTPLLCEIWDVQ
Description: Inhibition of GW4064-induced transactivation of FXR (unknown origin) expressed in HEK293T cells at 40 uM after 16 hrs by beta-lactamase reporter gene assay relative to control. Format: cell-based. The following applies: HEK-293T. Background: A reporter such as luciferase makes a cellular process visible.

Data set [3] deals with T1, Bile acid receptor (Homo sapiens). Description: Antagonist activity at human GST-tagged FXR at 164 nM after 20 mins by TR-FRET assay relative to control. On the technique in general: Time-resolved FRET reads energy transfer from a long-lived donor to a nearby acceptor.
For data set [4] the target is unchanged. As to the kind of experiment: Agonist activity at human FXR.
Data set [5] has the same target. Description: Antagonist activity at human GST-tagged FXR at 493 nM after 20 mins by TR-FRET assay relative to control.
Data set [6] has the same target. Description: Agonist activity at FXR (unknown origin) expressed in HEK293T cells after 16 hrs by beta-lactamase reporter gene assay relative to control. Format: cell-based. The following applies: HEK-293T.
Data set [7] shares this target. Description: Antagonist activity at human GST-tagged FXR at 13.3 uM after 20 mins by TR-FRET assay relative to control.
Data set [8] shares this target. As to the kind of experiment: Inhibition of GW4064-induced transactivation of FXR (unknown origin) expressed in HEK293T cells at 1 uM after 16 hrs by beta-lactamase reporter gene assay relative to control. As to conditions: HEK-293T. Format: cell-based.
Data set [9] has the same target. As to the kind of experiment: Antagonist activity at human GST-tagged FXR at 4.4 uM after 20 mins by TR-FRET assay relative to control.
The target is the same in data set [10]. Description: Ratio of E16 IC50 to compound IC50 for human GST-tagged FXR after 20 mins by TR-FRET assay.
Data set [11] has as its target T2, Bile acid receptor (Homo sapiens, UniProt Q96RI1).
T2 sequence (Q96RI1 whole entry): T1 sequence (whole entry)
Description: Antagonist activity at human GST-tagged FXR after 20 mins by TR-FRET assay.

Data set [12] deals with T2, Bile acid receptor. As to the kind of experiment: Inhibition of GW4064-induced transactivation of FXR (unknown origin) expressed in HEK293T cells after 16 hrs by beta-lactamase reporter gene assay. Format: cell-based, HEK-293T.
In data set [13] the target is T1, Bile acid receptor (Homo sapiens). As to the kind of experiment: Antagonist activity at human GST-tagged FXR at 40 uM after 20 mins by TR-FRET assay relative to control.

Take `Cc1ccc(-c2nn(-c3ccccc3)cc2C(=O)Nc2ccc(C)c(S(=O)(=O)N3CCOCC3)c2)cc1`: the cytotoxicity at 16 h, 40 µM in data set [1] turned out to be 17.9%. Moreover, the inhibition (commonly the change of the read-out against control, counted positive when it falls) in data set [2] stood at 77.2%; in data set [3], 100%. For the same molecule, the outcome in data set [4] was inactive.
Regarding `O=C(Nc1cccc(S(=O)(=O)N2CCOCC2)c1)c1cn(-c2ccccc2)nc1-c1ccc(F)cc1`, the cytotoxicity at 16 h, 40 µM in [1] is 16.3%. Moreover, the results for the inhibition in [2] and in [5] were 42.6% and 53.3%, respectively. Besides, the result in [4] was inactive.
On the same counts, the results for `O=C(Nc1ccc(S(=O)(=O)N2CCOCC2)cc1)c1cn(-c2ccccc2)nc1-c1ccccc1` are 7.4%, 18.6%, 12.7% and “inactive”.
`Cc1ccc(-c2nn(C(C)C)cc2CNc2ccc(C)c(S(=O)(=O)N3CCOCC3)c2)cc1`: the cytotoxicity at 16 h, 40 µM in [1] is 10.5%. Further, in data set [6], the outcome was inactive. For the same molecule, the inhibition is 36.8% in data set [2] and 99.5% in data set [7]. The inhibition entry in data set [8] is “inactive”.
`COc1cccc(Cn2cc(C(=O)Nc3ccc(C)c(S(=O)(=O)N4CCOCC4)c3)c(C(C)C)n2)c1`: in [1], the cytotoxicity at 16 h, 40 µM was less than 5%. In addition, in [6], the outcome was inactive. Also, the inhibition in [2] came out at 99.2%; in data set [9], 101%.
With `C[C@H](CCC(=O)O)[C@H]1CC[C@H]2[C@@H]3CC[C@@H]4C[C@H](O)CC[C@]4(C)[C@H]3CC[C@]12C` [LITHOCHOLIC ACID], the cytotoxicity at 16 h, 40 µM in [1] is less than 5%.
On to `Cc1ccc(-c2nn(Cc3cccc(C(F)(F)F)c3)cc2C(=O)Nc2ccc(C)c(S(=O)(=O)N3CCOCC3)c2)cc1`, for which the cytotoxicity at 16 h, 40 µM in data set [1] was less than 5%. Besides, in data set [6], the result was inactive. Also, the inhibition in [2] worked out at 93.4%; in data set [3], 99.2%.
As for `Cc1ccc(-c2nn(-c3ccc(F)cc3)cc2C(=O)Nc2ccc(C)c(S(=O)(=O)N3CCOCC3)c2)cc1`, the cytotoxicity at 16 h, 40 µM in [1] is 18.5%. The result in data set [6] was inactive. Moreover, the inhibition in [2] amounted to 72%; in data set [5] it was 95%. In addition, the Ratio IC50 in [10] is 3.
As for `O=C(Nc1ccc(F)c(S(=O)(=O)N2CCOCC2)c1)c1cnn(-c2ccccc2)c1`, in data set [1], the cytotoxicity at 16 h, 40 µM came to 27.4%. For the same molecule, the IC50 – broadly, the concentration needed to halve the response being measured – on Bile acid receptor [11] amounted to 8.3 µM; on Bile acid receptor [12], 9.4 µM. For the same molecule, the inhibition in data set [2] was found to be 80.3%; in data set [7] it was 83.8%. Also, the outcome in data set [4] was inactive.
Regarding `Cc1ccc(-c2nn(-c3ccc(Cl)cc3Cl)cc2C(=O)Nc2ccc(C)c(S(=O)(=O)N3CCOCC3)c2)cc1`, the cytotoxicity at 16 h, 40 µM in [1] is less than 5%. Further, the result in data set [6] was inactive. Moreover, the inhibition worked out at 89.9% in data set [2] and 120% in data set [3]. Besides, the Ratio IC50 in [10] was determined as 3.
Regarding `Cc1ccc(NC(=O)c2cnn(-c3ccccc3)c2C(F)(F)F)cc1S(=O)(=O)N1CCOCC1`, in data set [1], the cytotoxicity at 16 h, 40 µM is 51.3%. The values for the concentration for half-maximal inhibition (IC50) against Bile acid receptor [11] and against Bile acid receptor [12] were 0.996 µM and 11.8 µM, respectively. For the same molecule, the inhibition in data set [2] is 101%; in [7], 99.8%. Besides, in [4], the result was inactive.
Regarding `Cc1ccc(NC(=O)c2cnn(-c3cccnc3)c2)cc1S(=O)(=O)N1CCOCC1`, the cytotoxicity at 16 h, 40 µM in [1] is 27.9%. The figures for the inhibition in [2] and in [7] were 16.1% and 18.8%, respectively. Besides, the result in data set [4] was inactive.
For `O=C(Nc1cccc(S(=O)(=O)N2CCOCC2)c1)c1cn(-c2ccccc2)nc1-c1ccccc1`, the cytotoxicity at 16 h, 40 µM in data set [1] was found to be 7.1%. For the same molecule, the values for the inhibition in [2] and in data set [5] were 54.9% and 44.4%, respectively. For the same molecule, the outcome in data set [4] was inactive.
Take `CC(C)c1onc(-c2c(Cl)cccc2Cl)c1COc1ccc(/C=C/c2cccc(C(=O)O)c2)c(Cl)c1`: the cytotoxicity at 16 h, 40 µM in data set [1] is less than 5%.
As for `Cc1cccc(-n2ncc(C(=O)Nc3cccc(S(=O)(=O)N4CCOCC4)c3)c2C)c1`, the cytotoxicity at 16 h, 40 µM in [1] is less than 5%. Also, the IC50 against Bile acid receptor [11] stood at 6.6 µM; at Bile acid receptor [12] it was 29.3 µM. Moreover, the inhibition in [2] turned out to be 66.9%; in [7], 85.1%. Also, the result in [4] was inactive.
As to `Cc1ccc(-c2nn(C(C)C)cc2C(=O)N(C)c2ccc(C)c(S(=O)(=O)N3CCOCC3)c2)cc1`, in data set [1], the cytotoxicity at 16 h, 40 µM was found to be 15%. In addition, in data set [6], the result was inactive. Besides, the inhibition is 86.4% in data set [2] and 133% in data set [13]. The inhibition result in data set [8] was “inactive”.
As for `Cc1ccc(-c2nn(CCCCO)cc2C(=O)Nc2ccc(C)c(S(=O)(=O)N3CCOCC3)c2)cc1`, the cytotoxicity at 16 h, 40 µM in data set [1] worked out at 5.9%. Besides, the result in data set [6] was inactive. Further, the inhibition turned out to be 97.6% in data set [2] and 89.3% in data set [5].
Turning to `Cc1ccc(NC(=O)c2cn(C(C)C)nc2-c2ccc(C(F)(F)F)cc2)cc1S(=O)(=O)N1CCOCC1`, the cytotoxicity at 16 h, 40 µM in data set [1] stood at 19.5%. In addition, the result in data set [6] was inactive. In addition, the inhibition amounted to 100% in data set [2] and 133% in data set [9].
Consider `Cc1ccc(-c2nn(-c3cccc(Cl)c3)cc2C(=O)Nc2ccc(C)c(S(=O)(=O)N3CCOCC3)c2)cc1`, for which the cytotoxicity at 16 h, 40 µM in data set [1] was less than 5%. Also, the outcome in data set [6] was inactive. Besides, the inhibition in data set [2] amounted to 60.6%; in [3], 99.3%. For the same molecule, the Ratio IC50 in data set [10] is 3.
Consider `COc1cccc(Cn2cc(C(=O)Nc3ccc(C)c(S(=O)(=O)N4CCOCC4)c3)c(-c3cccc(OC)c3)n2)c1`, for which the cytotoxicity at 16 h, 40 µM in [1] is less than 5%. Moreover, the outcome in data set [6] was inactive. Further, the inhibition in data set [2] was 89.4%; in data set [5] it was 114%.
With `COCCc1nn(C(C)C)cc1C(=O)Nc1ccc(C)c(S(=O)(=O)N2CCOCC2)c1`, the cytotoxicity at 16 h, 40 µM in data set [1] is less than 5%. In [6], the result was inactive. Also, the inhibition was found to be 62.5% in data set [2] and 98.2% in [13].
As for `O=C(Nc1ccc(S(=O)(=O)N2CCOCC2)cc1)c1cn(-c2ccccc2)nc1-c1ccc(F)cc1`, the cytotoxicity at 16 h, 40 µM in [1] is less than 5%. The inhibition stood at 34.7% in data set [2] and 21.2% in data set [3]. Further, the outcome in [4] was inactive.
For the molecule `Cc1ccc(-c2nn(-c3cccc(C(F)(F)F)c3)cc2C(=O)Nc2ccc(C)c(S(=O)(=O)N3CCOCC3)c2)cc1`, the cytotoxicity at 16 h, 40 µM in data set [1] stood at 7.3%. In [6], the result was inactive. The inhibition in [2] worked out at 54.8%; in data set [3] it was 77.5%. In [10], the Ratio IC50 is 3.
On to `Cc1ccc(-c2nn(-c3ccccc3)cc2C(=O)Nc2cccc(S(=O)(=O)N3CCOCC3)c2)cc1`, for which the cytotoxicity at 16 h, 40 µM in data set [1] came to 5.4%. Besides, the inhibition worked out at 32.8% in [2] and 27.5% in data set [5]. In addition, the result in data set [4] was inactive.
`Cc1ccc(NC(=O)c2c(C)nn(-c3ccccc3)c2C)cc1S(=O)(=O)N1CCOCC1`: the cytotoxicity at 16 h, 40 µM in data set [1] is 47.4%. The IC50 at Bile acid receptor [11] turned out to be 3.3 µM; on Bile acid receptor [12], 11.8 µM. Moreover, the values for the inhibition in [2] and in data set [7] were 99% and 70.6%, respectively. In addition, in data set [4], the result was inactive.
With `COc1cccc(Cn2cc(C(=O)Nc3ccc(C)c(S(=O)(=O)N4CCOCC4)c3)c(-c3ccc(C(F)(F)F)cc3)n2)c1`, the cytotoxicity at 16 h, 40 µM in data set [1] is less than 5%. Also, the outcome in data set [6] was inactive. Moreover, the inhibition came out at 97.6% in data set [2] and 109% in data set [3].
For `COCCc1nn(Cc2cccc(OC)c2)cc1C(=O)Nc1ccc(C)c(S(=O)(=O)N2CCOCC2)c1`, the cytotoxicity at 16 h, 40 µM in data set [1] is less than 5%. Moreover, the result in data set [6] was inactive. In addition, the inhibition was 95.9% in data set [2] and 114% in [7].
Take `COc1cccc(Cn2cc(C(=O)N(C)c3ccc(C)c(S(=O)(=O)N4CCOCC4)c3)c(-c3cccc(OC)c3)n2)c1`: the cytotoxicity at 16 h, 40 µM in data set [1] is 19.7%. The outcome in data set [6] was inactive. Also, the inhibition is 23.8% in [2] and 69.7% in [13]. Further, in [8], the inhibition entry is “inactive”.
